Data: ChEMBL document CHEMBL4339195, “Di-aryl Sulfonamide Motif Adds π-Stacking Bulk in Negative Allosteric Modulators of the NMDA Receptor” (ACS Med Chem Lett, 2019)
Activity calls are given as the source filed them. The rule behind the calls is not given here.

Experiments:
[1] = target: Ionotropic glutamate receptor NMDA 1/2D (Rattus norvegicus, UniProt P35439+Q62645); test: Negative allosteric modulation of recombinant rat GluN1/GluN2D expressed in Xenopus laevis oocytes assessed as inhibition of glutamate/glycine-induced current response at -40 mV holding potential by two-electrode voltage clamp method; type: cell-based
Outline: (§1)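 Oocytes recorded while the drug is co-applied with a maximally effective 100 µM glutamate plus 30 µM glycine. Response is expressed as percent of the glutamate/glycine control. IC50 comes from a Hill fit to the average composite concentration-response curve. 8-16 oocytes from 2-3 frogs per compound and receptor.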

[2] = target: T1, Glutamate NMDA receptor; Grin1/Grin2c (Rattus norvegicus) (UniProt P35439+Q00961); test: Negative allosteric modulation of recombinant rat GluN1/GluN2C expressed in Xenopus laevis oocytes assessed as inhibition of glutamate/glycine-induced current response at 30 uM at -40 mV holding potential by two-electrode voltage clamp method relative to glutamate/glycine; type: cell-based; settings: for residual activity: values are per cent of control; outline: as §1
[3] = target: T2, Ionotropic glutamate receptor NMDA 1/2D (Rattus norvegicus) (UniProt P35439+Q62645); test: Negative allosteric modulation of recombinant rat GluN1/GluN2D expressed in Xenopus laevis oocytes assessed as inhibition of glutamate/glycine-induced current response at saturated concentration at -40 mV holding potential by two-electrode voltage clamp method relative to glutamate/glycine; type: cell-based
Outline: (§2)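 Hill fit of the composite concentration-response curve in oocytes, with agonist 100 µM glutamate plus 30 µM glycine. Residual response in saturating compound is either fixed at 0 or fitted. 8-16 oocytes from 2-3 frogs.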

[4] = target: T2, Ionotropic glutamate receptor NMDA 1/2D (Rattus norvegicus); test: Negative allosteric modulation of recombinant rat GluN1/GluN2D expressed in Xenopus laevis oocytes assessed as inhibition of glutamate/glycine-induced current response at 30 uM at -40 mV holding potential by two-electrode voltage clamp method relative to glutamate/glycine; type: cell-based; settings: for residual activity: values are per cent of control; outline: as §1
[5] = target: T1, Glutamate NMDA receptor; Grin1/Grin2c (Rattus norvegicus); test: Negative allosteric modulation of recombinant rat GluN1/GluN2C expressed in Xenopus laevis oocytes assessed as inhibition of glutamate/glycine-induced current response at saturated concentration at -40 mV holding potential by two-electrode voltage clamp method relative to glutamate/glycine; type: cell-based; outline: as §2
[6] = target: Glutamate NMDA receptor; Grin1/Grin2c (Rattus norvegicus, UniProt P35439+Q00961); test: Negative allosteric modulation of recombinant rat GluN1/GluN2C expressed in Xenopus laevis oocytes assessed as inhibition of glutamate/glycine-induced current response at -40 mV holding potential by two-electrode voltage clamp method; type: cell-based; outline: as §1
[7] = target: T3, Glutamate NMDA receptor; Grin1/Grin2a (Rattus norvegicus) (UniProt P35439+Q00959); test: Negative allosteric modulation of recombinant rat GluN1/GluN2A expressed in Xenopus laevis oocytes assessed as residual glutamate/glycine-induced current response at 30 uM at -40 mV holding potential by two-electrode voltage clamp method relative to glutamate/glycine
[8] = target: T2, Ionotropic glutamate receptor NMDA 1/2D (Rattus norvegicus); test: Potency index, ratio of NP11999 IC50 to test compound IC50 for negative allosteric modulation of recombinant rat GluN1/GluN2D expressed in Xenopus laevis oocytes assessed as inhibition of glutamate/glycine-induced current response; type: cell-based
[9] = target: T1, Glutamate NMDA receptor; Grin1/Grin2c (Rattus norvegicus); test: Potency index, ratio of NP11999 IC50 to test compound IC50 for negative allosteric modulation of recombinant rat GluN1/GluN2C expressed in Xenopus laevis oocytes assessed as inhibition of glutamate/glycine-induced current response; type: cell-based
[10] = target: Glutamate NMDA receptor; Grin1/Grin2a (Rattus norvegicus, UniProt P35439+Q00959); test: Negative allosteric modulation of recombinant rat GluN1/GluN2A expressed in Xenopus laevis oocytes assessed as inhibition of glutamate/glycine-induced current response at -40 mV holding potential by two-electrode voltage clamp method; type: cell-based; outline: as §1
[11] = target: T3, Glutamate NMDA receptor; Grin1/Grin2a (Rattus norvegicus); test: Negative allosteric modulation of recombinant rat GluN1/GluN2A expressed in Xenopus laevis oocytes assessed as remaining glutamate/glycine-induced current response at 6 uM at -40 mV holding potential by two-electrode voltage clamp method relative to glutamate/glycine
[12] = target: T1, Glutamate NMDA receptor; Grin1/Grin2c (Rattus norvegicus); test: Negative allosteric modulation of recombinant rat GluN1/GluN2C expressed in Xenopus laevis oocytes assessed as remaining glutamate/glycine-induced current response at 10 uM at -40 mV holding potential by two-electrode voltage clamp method relative to glutamate/glycine
[13] = target: T2, Ionotropic glutamate receptor NMDA 1/2D (Rattus norvegicus); test: Negative allosteric modulation of recombinant rat GluN1/GluN2D expressed in Xenopus laevis oocytes assessed as residual glutamate/glycine-induced current response at 10 uM at -40 mV holding potential by two-electrode voltage clamp method relative to glutamate/glycine
[14] = target: CHRNA1/CHRNB1/CHRNG/CHRND (Rattus norvegicus) (UniProt P25109+P25108+P25110+P18916); test: Negative allosteric modulation of rat alpha1betagammadelta nACHR expressed in Xenopus laevis oocytes assessed as inhibition of acetylcholine-induced current response at 30 uM at -40 mV holding potential by two-electrode voltage clamp method relative to acetylcholine alone; type: cell-based
Outline: (§3)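 Oocyte two-electrode voltage clamp at -40 mV holding. Test compound co-applied with agonist; response given as percent of the mean of control and recovery currents to agonist alone. Agonists: 100 µM glutamate (AMPA, kainate), 100 µM GABA (GABA receptors), 100 µM glycine (glycine receptor), 100 µM serotonin (5-HT3A), 9 µM ATP (P2X), 1 µM acetylcholine (nicotinic).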

Homo sapiens = organism: Homo sapiens; test: Negative allosteric modulation of human GluA2 R607Q mutant expressed in Xenopus laevis oocytes assessed as inhibition of glutamate-induced current response at 30 uM at -40 mV holding potential by two-electrode voltage clamp method relative to glutamate alone; type: cell-based; outline: as §3
[15] = target: Glutamate receptor ionotropic, kainate 2 (Rattus norvegicus) (UniProt P42260); test: Negative allosteric modulation of rat GluK2 expressed in Xenopus laevis oocytes assessed as inhibition of glutamate-induced current response at 30 uM at -40 mV holding potential in presence of concanavalin A by two-electrode voltage clamp method relative to glutamate alone; type: cell-based; outline: as §3
Glutamate receptor ionotropic, kainate 2 (Rattus norvegicus), sequence (P42260 whole entry): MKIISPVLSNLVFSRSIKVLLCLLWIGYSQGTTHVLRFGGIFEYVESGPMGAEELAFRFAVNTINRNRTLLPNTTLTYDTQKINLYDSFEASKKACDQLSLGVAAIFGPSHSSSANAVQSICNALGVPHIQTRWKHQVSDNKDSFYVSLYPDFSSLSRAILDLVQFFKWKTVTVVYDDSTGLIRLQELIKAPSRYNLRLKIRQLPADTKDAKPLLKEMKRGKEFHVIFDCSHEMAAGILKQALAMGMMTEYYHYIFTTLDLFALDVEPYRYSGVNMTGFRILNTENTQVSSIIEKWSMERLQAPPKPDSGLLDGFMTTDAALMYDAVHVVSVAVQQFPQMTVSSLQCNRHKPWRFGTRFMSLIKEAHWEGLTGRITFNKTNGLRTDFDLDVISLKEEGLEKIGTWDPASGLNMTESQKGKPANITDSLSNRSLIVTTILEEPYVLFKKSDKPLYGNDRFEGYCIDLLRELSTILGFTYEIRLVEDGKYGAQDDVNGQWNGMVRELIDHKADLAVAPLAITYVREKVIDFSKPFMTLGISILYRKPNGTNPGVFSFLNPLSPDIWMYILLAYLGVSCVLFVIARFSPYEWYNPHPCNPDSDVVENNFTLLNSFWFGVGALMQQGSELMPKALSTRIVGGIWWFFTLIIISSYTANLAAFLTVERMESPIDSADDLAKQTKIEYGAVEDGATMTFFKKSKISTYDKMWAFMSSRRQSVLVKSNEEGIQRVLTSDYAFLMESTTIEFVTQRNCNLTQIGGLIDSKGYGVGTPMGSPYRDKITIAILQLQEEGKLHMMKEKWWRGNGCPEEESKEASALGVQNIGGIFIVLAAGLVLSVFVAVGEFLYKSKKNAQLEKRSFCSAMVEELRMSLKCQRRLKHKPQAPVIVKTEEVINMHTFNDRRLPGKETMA

[16] = tested on: Glutamate receptor 4 (Homo sapiens), P48058 [L505Y]; test: Negative allosteric modulation of human GluA4 L505Y mutant expressed in Xenopus laevis oocytes assessed as inhibition of glutamate-induced current response at 30 uM at -40 mV holding potential by two-electrode voltage clamp method relative to glutamate alone; type: cell-based; outline: as §3
Glutamate receptor 4 (Homo sapiens), P48058 [L505Y], sequence (P48058 whole entry L505Y): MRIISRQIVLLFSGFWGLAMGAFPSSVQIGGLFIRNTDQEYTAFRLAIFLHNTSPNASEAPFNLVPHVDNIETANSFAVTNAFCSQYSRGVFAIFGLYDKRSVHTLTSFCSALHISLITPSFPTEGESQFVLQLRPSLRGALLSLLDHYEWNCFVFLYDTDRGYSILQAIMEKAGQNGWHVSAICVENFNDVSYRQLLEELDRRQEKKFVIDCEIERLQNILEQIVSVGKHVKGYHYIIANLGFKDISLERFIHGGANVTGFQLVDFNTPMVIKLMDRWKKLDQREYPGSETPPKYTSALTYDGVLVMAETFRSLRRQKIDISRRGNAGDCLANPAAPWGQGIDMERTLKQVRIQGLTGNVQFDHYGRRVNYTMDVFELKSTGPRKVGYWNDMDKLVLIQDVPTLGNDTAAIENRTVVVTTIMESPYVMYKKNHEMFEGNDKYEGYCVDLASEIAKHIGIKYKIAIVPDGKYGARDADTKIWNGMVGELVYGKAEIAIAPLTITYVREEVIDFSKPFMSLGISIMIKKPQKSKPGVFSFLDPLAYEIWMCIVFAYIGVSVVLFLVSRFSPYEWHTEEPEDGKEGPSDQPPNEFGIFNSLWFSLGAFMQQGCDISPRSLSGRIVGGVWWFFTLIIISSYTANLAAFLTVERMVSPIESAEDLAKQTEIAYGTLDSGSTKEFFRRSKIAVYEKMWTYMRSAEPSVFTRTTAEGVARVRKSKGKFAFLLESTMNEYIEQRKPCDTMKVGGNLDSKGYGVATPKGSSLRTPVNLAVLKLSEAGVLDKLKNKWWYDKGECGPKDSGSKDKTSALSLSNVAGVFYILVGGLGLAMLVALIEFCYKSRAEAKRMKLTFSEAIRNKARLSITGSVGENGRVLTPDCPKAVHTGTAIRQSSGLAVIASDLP

Rattus norvegicus [17] = organism: Rattus norvegicus; test: Negative allosteric modulation of rat GABAA alpha1beta2gamma2S expressed in Xenopus laevis oocytes assessed as inhibition of GABA-induced current response at 30 uM at -40 mV holding potential by two-electrode voltage clamp method relative to GABA alone; type: cell-based; outline: as §3
[18] = tested on: Glutamate receptor 3 (Homo sapiens), P42263 [L513Y]; test: Negative allosteric modulation of human GluA3 L513Y mutant expressed in Xenopus laevis oocytes assessed as inhibition of glutamate-induced current response at 30 uM at -40 mV holding potential by two-electrode voltage clamp method relative to glutamate alone; type: cell-based; outline: as §3
Glutamate receptor 3 (Homo sapiens), P42263 [L513Y], sequence (P42263 whole entry L513Y): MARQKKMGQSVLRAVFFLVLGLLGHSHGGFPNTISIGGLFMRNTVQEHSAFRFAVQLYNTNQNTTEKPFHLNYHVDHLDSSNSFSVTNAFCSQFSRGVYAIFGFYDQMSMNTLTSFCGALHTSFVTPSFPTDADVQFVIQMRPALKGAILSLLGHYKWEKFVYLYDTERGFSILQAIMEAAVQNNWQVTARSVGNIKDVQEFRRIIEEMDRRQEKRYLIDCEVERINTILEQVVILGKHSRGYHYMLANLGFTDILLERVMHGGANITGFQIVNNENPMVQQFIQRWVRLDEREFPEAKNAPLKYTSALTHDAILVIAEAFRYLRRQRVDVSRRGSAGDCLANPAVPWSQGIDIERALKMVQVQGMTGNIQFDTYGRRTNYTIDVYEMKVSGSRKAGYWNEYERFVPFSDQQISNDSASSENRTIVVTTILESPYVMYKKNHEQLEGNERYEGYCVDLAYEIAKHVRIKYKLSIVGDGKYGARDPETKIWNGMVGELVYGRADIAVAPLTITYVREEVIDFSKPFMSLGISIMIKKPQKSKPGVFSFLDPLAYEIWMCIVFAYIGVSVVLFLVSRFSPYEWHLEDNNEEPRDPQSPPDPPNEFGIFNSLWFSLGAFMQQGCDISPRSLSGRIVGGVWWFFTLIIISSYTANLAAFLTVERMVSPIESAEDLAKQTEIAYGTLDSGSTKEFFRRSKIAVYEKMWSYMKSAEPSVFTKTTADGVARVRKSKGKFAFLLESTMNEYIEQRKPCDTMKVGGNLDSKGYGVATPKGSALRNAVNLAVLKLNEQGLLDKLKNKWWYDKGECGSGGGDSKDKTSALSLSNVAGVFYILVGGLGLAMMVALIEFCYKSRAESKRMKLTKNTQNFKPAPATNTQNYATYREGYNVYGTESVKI

[19] = target: T4, 5-hydroxytryptamine receptor 3A (Rattus norvegicus) (UniProt P35563); test: Negative allosteric modulation of rat 5HT3A expressed in Xenopus laevis oocytes assessed as inhibition of serotonin-induced current response at 30 uM at -40 mV holding potential by two-electrode voltage clamp method relative to serotonin alone; type: cell-based; outline: as §3
T4 sequence (whole entry): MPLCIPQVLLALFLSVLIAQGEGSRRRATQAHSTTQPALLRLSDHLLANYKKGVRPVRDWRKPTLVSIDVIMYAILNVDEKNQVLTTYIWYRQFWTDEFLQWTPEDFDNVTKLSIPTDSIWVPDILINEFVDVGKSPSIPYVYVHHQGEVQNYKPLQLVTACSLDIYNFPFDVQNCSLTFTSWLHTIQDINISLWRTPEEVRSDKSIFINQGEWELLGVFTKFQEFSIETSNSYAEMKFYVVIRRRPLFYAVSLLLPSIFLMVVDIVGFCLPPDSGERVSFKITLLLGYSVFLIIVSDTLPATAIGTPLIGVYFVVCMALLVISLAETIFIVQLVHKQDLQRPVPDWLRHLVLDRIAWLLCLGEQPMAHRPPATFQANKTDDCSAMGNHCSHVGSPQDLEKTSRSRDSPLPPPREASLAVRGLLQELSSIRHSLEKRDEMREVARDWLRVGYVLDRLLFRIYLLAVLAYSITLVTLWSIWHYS

[20] = target: T5, Glycine receptor subunit alpha-1 (Rattus norvegicus) (UniProt P07727); test: Negative allosteric modulation of rat glycine alpha1 expressed in Xenopus laevis oocytes assessed as inhibition of glycine-induced current response at 30 uM at -40 mV holding potential by two-electrode voltage clamp method relative to glycine alone; type: cell-based; outline: as §3
T5 sequence (whole entry): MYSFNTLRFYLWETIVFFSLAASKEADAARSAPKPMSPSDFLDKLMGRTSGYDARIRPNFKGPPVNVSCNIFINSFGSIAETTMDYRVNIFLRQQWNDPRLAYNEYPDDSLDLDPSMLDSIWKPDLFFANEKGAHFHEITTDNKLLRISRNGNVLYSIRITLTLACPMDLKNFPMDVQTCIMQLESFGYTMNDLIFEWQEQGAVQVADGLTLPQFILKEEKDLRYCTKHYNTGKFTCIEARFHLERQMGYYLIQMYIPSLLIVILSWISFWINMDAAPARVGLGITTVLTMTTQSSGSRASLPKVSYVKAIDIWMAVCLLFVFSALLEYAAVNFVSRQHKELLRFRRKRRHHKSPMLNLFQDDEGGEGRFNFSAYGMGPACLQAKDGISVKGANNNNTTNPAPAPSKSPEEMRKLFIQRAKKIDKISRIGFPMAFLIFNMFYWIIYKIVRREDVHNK

Rattus norvegicus [21] = organism: Rattus norvegicus; test: Negative allosteric modulation of rat GABAA rho expressed in Xenopus laevis oocytes assessed as inhibition of GABA-induced current response at 30 uM at -40 mV holding potential by two-electrode voltage clamp method relative to GABA alone; type: cell-based; outline: as §3
[22] = target: Glutamate receptor 1 (Rattus norvegicus) (UniProt P19490); test: Negative allosteric modulation of recombinant rat GluA1 expressed in Xenopus laevis oocytes assessed as inhibition of glutamate-induced current response at 30 uM at -40 mV holding potential by two-electrode voltage clamp method relative to glutamate alone; type: cell-based; outline: as §3
Glutamate receptor 1 (Rattus norvegicus), sequence (P19490 whole entry): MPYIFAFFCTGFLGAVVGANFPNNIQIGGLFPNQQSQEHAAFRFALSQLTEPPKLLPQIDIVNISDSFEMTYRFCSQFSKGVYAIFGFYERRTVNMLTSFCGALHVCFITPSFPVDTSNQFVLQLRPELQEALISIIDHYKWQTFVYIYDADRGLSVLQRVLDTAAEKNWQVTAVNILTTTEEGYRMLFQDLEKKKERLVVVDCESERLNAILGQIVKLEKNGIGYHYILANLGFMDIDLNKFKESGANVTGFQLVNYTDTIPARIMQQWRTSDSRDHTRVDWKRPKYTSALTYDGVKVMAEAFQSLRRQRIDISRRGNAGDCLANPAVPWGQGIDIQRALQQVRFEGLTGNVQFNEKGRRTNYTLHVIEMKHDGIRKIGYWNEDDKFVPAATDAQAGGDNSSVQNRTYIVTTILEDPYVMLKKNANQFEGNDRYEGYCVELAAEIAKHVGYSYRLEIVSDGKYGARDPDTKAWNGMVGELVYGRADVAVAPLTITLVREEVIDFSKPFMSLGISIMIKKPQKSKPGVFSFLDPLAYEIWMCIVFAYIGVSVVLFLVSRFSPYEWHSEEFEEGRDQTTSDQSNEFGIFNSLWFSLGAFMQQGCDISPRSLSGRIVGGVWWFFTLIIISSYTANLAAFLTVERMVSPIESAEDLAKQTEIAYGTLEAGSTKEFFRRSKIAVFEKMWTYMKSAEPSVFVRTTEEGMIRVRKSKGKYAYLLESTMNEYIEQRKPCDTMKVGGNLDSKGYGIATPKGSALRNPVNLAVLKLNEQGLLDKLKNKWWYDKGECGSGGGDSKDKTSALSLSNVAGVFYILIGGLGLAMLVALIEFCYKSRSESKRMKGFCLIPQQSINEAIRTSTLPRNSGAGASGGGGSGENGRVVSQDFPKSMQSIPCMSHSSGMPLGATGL

| SMILES | IC50 [1] | inhibition [3] | inhibition [5] | residual activity [2] | IC50 [6] | residual activity [4] | further results |
| --- | --- | --- | --- | --- | --- | --- | --- |
| CCN(CC)C(=O)Oc1ccc(C(=O)Nc2cccc(C(=O)Nc3ccccc3)c2)cc1 | 8 µM | – | – | – | – | – | – |
| CCN(CC)C(=O)Oc1ccc(C(=O)Nc2ccc(CCNS(=O)(=O)c3ccccc3)cc2)cc1 | – | 0% | 0% | – | – | – | inhibition [2]: 23%; inhibition [4]: 33% |
| CCN(CC)C(=O)Oc1ccc(C(=O)Nc2ccc(CNS(=O)(=O)c3ccccc3)cc2)cc1 | 10 µM | 27% | 41% | 42% | 22 µM | 20% | – |
| CCN(CC)C(=O)Oc1ccc(C(=O)Nc2ccc(C(=O)Nc3ccccc3)cc2)cc1 | > 100 µM | – | – | – | – | – | – |
| O=C(NCc1ccc(C(=O)NNC(=O)c2ccccc2)cc1)c1ccc(F)c(Cl)c1 | – | – | – | – | – | – | residual activity [7]: 102% |
| CCN(CC)C(=O)Oc1ccc(C(=O)Nc2cccc(CNS(=O)(=O)c3ccccc3)c2)cc1 | 29 µM | 0% | 0% | 60% | 45 µM | 46% | – |
| CCN(CC)C(=O)Oc1ccc(C(=O)Nc2cccc(CCNS(=O)(=O)c3ccc(F)c(Cl)c3)c2)cc1 | 1.3 µM | 0% | 0% | 41% | 2.4 µM | 28% | Ratio IC50 [8]: < 6; Ratio IC50 [9]: < 6 |
| CCN(CC)C(=O)Oc1ccc(C(=O)Nc2ccc(CNS(=O)(=O)c3cccnc3)cc2)cc1 | 24 µM | 0% | 0% | 58% | 35 µM | 45% | – |
| O=C(NNC(=O)c1ccc(CNS(=O)(=O)c2ccc(F)c(Cl)c2)cc1)c1ccccc1 | – | – | – | < 15% | – | < 15% | IC50 [10]: 0.17 µM; residual activity [11]: 5.1%; residual activity [12]: 95%; residual activity [13]: 88% |
| CCN(CC)C(=O)Oc1ccc(C(=O)Nc2cccc3cc[nH]c23)cc1 | 2.2 µM | – | – | – | 3.7 µM | – | inhibition [14]: inactive; inhibition (Homo sapiens): Active; inhibition [15]: Active; inhibition [16]: Active; inhibition (Rattus norvegicus [17]): Active; inhibition [18]: Active; inhibition [19]: inactive; residual activity [12]: 24%; inhibition [20]: inactive; residual activity [13]: 16%; inhibition (Rattus norvegicus [21]): Active; inhibition [22]: Active |
| CCN(CC)C(=O)Oc1ccc(C(=O)Nc2cccc(CCNS(=O)(=O)c3cccnc3)c2)cc1 | 2.7 µM | 0% | 0% | 8.5% | 3.2 µM | 8.6% | Ratio IC50 [8]: < 6; Ratio IC50 [9]: < 6 |
| CCN(CC)C(=O)Oc1ccc(C(=O)Nc2ccccc2)cc1 | 5.8 to 6 µM | – | – | – | 8.6 µM | – | residual activity [12]: 49%; residual activity [13]: 37% |
| CCN(CC)C(=O)Oc1ccc(C(=O)Nc2ccc(CCNS(=O)(=O)c3ccc(F)c(Cl)c3)cc2)cc1 | – | 0% | 0% | – | – | – | inhibition [2]: 21%; inhibition [4]: 26% |
| CCN(CC)C(=O)Oc1ccc(C(=O)Nc2ccc(CCNS(=O)(=O)c3cccnc3)cc2)cc1 | 5.1 µM | 0% | 0% | 37% | 12 µM | 26% | – |
| CCN(CC)C(=O)Oc1ccc(C(=O)Nc2cccc(CNS(=O)(=O)c3cccnc3)c2)cc1 | 23 µM | 0% | 0% | 52% | 34 µM | 42% | – |
| CCN(CC)C(=O)Oc1ccc(C(=O)Nc2cccc(CCNC(=O)c3ccccc3)c2)cc1 | 29 µM | – | – | 56% | 37 µM | 49% | residual activity [7]: 82% |
